Measured values as given in ChEMBL document CHEMBL2040727, “Substituted thiazoles VI. Synthesis and antitumor activity of new 2-acetamido- and 2 or 3-propanamido-thiazole analogs” (2012).

Columns and labels:
Type in all cases: functional
[1] = Growth inhibition of human Hs 578T cells at 10 uM after 48 hrs by coulter counter analysis; conditions: read-out: GI
Procedure, shortened: (§1)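 Single-dose NCI 60-line panel screen of test compounds. Cells grown in RPMI 1640 with 10% FBS. Compounds dissolved in DMSO, then diluted in phosphate buffer saline (final DMSO below 1%). Wells run in duplicate at 6 × 10⁴ cells/ml. Controls held PBS and DMSO at matching dilutions. Incubation 48 h at 37 °C under humidified 5% CO2. Cells diluted tenfold in saline and counted by Coulter counter. Percent growth inhibition taken from mean-graph of treated-cell growth.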

IGROV-1 = experiment: Growth inhibition of human IGROV1 cells at 10 uM after 48 hrs by coulter counter analysis; conditions: IGROV-1, 48 h, read-out: GI; procedure, shortened: as §1
OVCAR-4 = experiment: Growth inhibition of human OVCAR4 cells at 10 uM after 48 hrs by coulter counter analysis; conditions: OVCAR-4, 48 h, read-out: GI; procedure, shortened: as §1
COLO 205 = experiment: Growth inhibition of human COLO205 cells at 10 uM after 48 hrs by coulter counter analysis; conditions: COLO 205, 48 h, read-out: GI; procedure, shortened: as §1
Malme-3M = experiment: Growth inhibition of human MALME-3M cells at 10 uM after 48 hrs by coulter counter analysis; conditions: read-out: GI; procedure, shortened: as §1
SF-539 = experiment: Growth inhibition of human SF539 cells at 10 uM after 48 hrs by coulter counter analysis; conditions: SF-539, 48 h, read-out: GI; procedure, shortened: as §1
SF-268 = experiment: Growth inhibition of human SF268 cells at 10 uM after 48 hrs by coulter counter analysis; conditions: SF-268, 48 h, read-out: GI; procedure, shortened: as §1
SK-MEL-2 = experiment: Growth inhibition of human SK-MEL-2 cells at 10 uM after 48 hrs by coulter counter analysis; conditions: SK-MEL-2, 48 h, read-out: GI; procedure, shortened: as §1
A498 = experiment: Growth inhibition of human A498 cells at 10 uM after 48 hrs by coulter counter analysis; conditions: A498, 48 h, read-out: GI; procedure, shortened: as §1
MCF7 = experiment: Growth inhibition of human MCF7 cells at 10 uM after 48 hrs by coulter counter analysis; conditions: MCF7, 48 h, read-out: GI; procedure, shortened: as §1
HCT-15 = experiment: Growth inhibition of human HCT15 cells at 10 uM after 48 hrs by coulter counter analysis; conditions: HCT-15, 48 h, read-out: GI; procedure, shortened: as §1
NCI-H522 = experiment: Growth inhibition of human NCI-H522 cells at 10 uM after 48 hrs by coulter counter analysis; conditions: NCI-H522, 48 h, read-out: GI; procedure, shortened: as §1
RXF 393 = experiment: Growth inhibition of human RXF393 cells at 10 uM after 48 hrs by coulter counter analysis; conditions: RXF 393, 48 h, read-out: GI; procedure, shortened: as §1
HCC 2998 = experiment: Growth inhibition of human HCC2998 cells at 10 uM after 48 hrs by coulter counter analysis; conditions: HCC 2998, 48 h, read-out: GI; procedure, shortened: as §1
LOX IMVI = experiment: Growth inhibition of human LOXIMVI cells at 10 uM after 48 hrs by coulter counter analysis; conditions: read-out: GI; procedure, shortened: as §1
MDA-MB-435 = experiment: Growth inhibition of human MDA-MB-435 cells at 10 uM after 48 hrs by coulter counter analysis; conditions: MDA-MB-435, 48 h, read-out: GI; procedure, shortened: as §1
HL-60(TB) = experiment: Growth inhibition of human HL-60(TB) cells at 10 uM after 48 hrs by coulter counter analysis; conditions: HL-60, 48 h, read-out: GI
Procedure, shortened: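 Cells grown in RPMI 1640 with 10% FBS. Compound was dissolved in DMSO and diluted in PBS (under 1% DMSO final), then added in duplicate wells to culture at 6 × 10⁴ cells/ml. PBS/DMSO vehicle controls were included. Incubated at 37 °C, humidified 5% CO₂, for 48 h. Cells were diluted 10-fold in saline and Coulter-counted. Single-dose NCI-60 screen, read as percent growth inhibition.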

UACC-62 = experiment: Growth inhibition of human UACC62 cells at 10 uM after 48 hrs by coulter counter analysis; conditions: UACC-62, 48 h, read-out: GI
Procedure, shortened: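 Single-dose screen in the NCI 60 cell line panel. Cells grown in RPMI 1640 with 10% FBS. Compounds dissolved in DMSO and diluted in phosphate buffered saline, final DMSO under 1%. Duplicate wells seeded from culture at 6 × 10⁴ cells/ml. Incubated 48 h at 37 °C, humidified, 5% CO2. Cells diluted tenfold in saline and Coulter-counted. Percent growth inhibition computed against PBS/DMSO controls.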

SNB-19 = experiment: Growth inhibition of human SNB19 cells at 10 uM after 48 hrs by coulter counter analysis; conditions: SNB-19, 48 h, read-out: GI; procedure, shortened: as §1
MOLT-4 = experiment: Growth inhibition of human MOLT4 cells at 10 uM after 48 hrs by coulter counter analysis; conditions: MOLT-4, 48 h, read-out: GI; procedure, shortened: as §1
M14 = experiment: Growth inhibition of human M14 cells at 10 uM after 48 hrs by coulter counter analysis; conditions: M14, 48 h, read-out: GI; procedure, shortened: as §1

Structure (SMILES) | inhibition of growth at 10 µM [1] [%] | inhibition of growth at 10 µM (IGROV-1) [%] | inhibition of growth at 10 µM (OVCAR-4) [%] | inhibition of growth at 10 µM (COLO 205) [%] | inhibition of growth at 10 µM (Malme-3M) [%] | inhibition of growth at 10 µM (SF-539) [%] | inhibition of growth at 10 µM (SF-268) [%] | inhibition of growth at 10 µM (SK-MEL-2) [%] | inhibition of growth at 10 µM (A498) [%] | inhibition of growth at 10 µM (MCF7) [%] | inhibition of growth at 10 µM (HCT-15) [%] | inhibition of growth at 10 µM (RXF 393) [%] | inhibition of growth at 10 µM (HCC 2998) [%] | inhibition of growth at 10 µM (LOX IMVI) [%] | inhibition of growth at 10 µM (MDA-MB-435) [%] | inhibition of growth at 10 µM (HL-60(TB)) [%] | inhibition of growth at 10 µM (UACC-62) [%] | inhibition of growth at 10 µM (SNB-19) [%] | inhibition of growth at 10 µM (MOLT-4) [%] | inhibition of growth at 10 µM (M14) [%] | other results
Cc1cnc(NC(=O)CCN2CCN(c3ccccc3)CC2)s1 | < 10 | < 10 | < 10 | < 10 | < 10 | < 10 | < 10 | < 10 | < 10 | < 10 | < 10 | < 10 | < 10 | < 10 | < 10 | < 10 | < 10 | < 10 | < 10 | < 10 | inhibition of growth at 10 µM (NCI-H522): < 10%
CCOC(=O)c1sc(NC(=O)CN(C)C)nc1C | < 10 | < 10 | < 10 | < 10 | < 10 | < 10 | < 10 | < 10 | < 10 | < 10 | < 10 | < 10 | < 10 | < 10 | < 10 | < 10 | < 10 | < 10 | < 10 | < 10 | inhibition of growth at 10 µM (NCI-H522): < 10%
CCOC(=O)c1sc(NC(=O)CCN2CCOCC2)nc1C | < 10 | < 10 | < 10 | < 10 | < 10 | < 10 | < 10 | < 10 | < 10 | < 10 | < 10 | < 10 | < 10 | < 10 | < 10 | < 10 | < 10 | < 10 | < 10 | < 10 | inhibition of growth at 10 µM (NCI-H522): < 10%
CCOC(=O)c1sc(NC(=O)CCN2CCN(C)CC2)nc1C | < 10 | < 10 | < 10 | < 10 | < 10 | < 10 | < 10 | < 10 | < 10 | 16.3 | < 10 | < 10 | < 10 | 15.5 | < 10 | < 10 | < 10 | < 10 | < 10 | < 10 | inhibition of growth at 10 µM (NCI-H522): 12.9%
CCOC(=O)c1sc(NC(=O)CCN2CCN(c3ccccc3)CC2)nc1C | < 10 | < 10 | < 10 | < 10 | 12 | < 10 | < 10 | < 10 | 12.8 | < 10 | < 10 | < 10 | < 10 | < 10 | < 10 | < 10 | < 10 | < 10 | < 10 | < 10 | inhibition of growth at 10 µM (NCI-H522): < 10%
O=C(CCCl)Nc1nc(-c2ccccc2)cs1 | < 10 | 50 | 24.8 | 55.6 | 68.2 | 81.5 | 63 | 71.2 | 78.4 | 75.9 | 73 | 80.4 | 15.8 | 47.8 | 68.2 | 17.9 | 39 | 29.3 | 40.7 | 52.7 | –
CN1CCN(CCC(=O)Nc2nc(-c3ccccc3)cs2)CC1 | 10.5 | 10.6 | < 10 | < 10 | 12.7 | < 10 | < 10 | < 10 | < 10 | 11.8 | < 10 | 11.1 | < 10 | 11.1 | < 10 | 11.6 | 11.1 | < 10 | 35.7 | < 10 | inhibition of growth at 10 µM (NCI-H522): 16.5%
O=C(CN1CCN(c2ccccc2)CC1)Nc1nc(-c2ccccc2)cs1 | < 10 | 26.5 | < 10 | 12.4 | 23.4 | < 10 | < 10 | 11.6 | 44.1 | 19.3 | 54.6 | < 10 | < 10 | 11.5 | < 10 | 22 | 36.6 | 10.1 | 31.3 | 13.6 | inhibition of growth at 10 µM (NCI-H522): 29.7%
O=C(CCN1CCN(c2ccccc2)CC1)Nc1nc(-c2ccccc2)cs1 | 14 | 33.5 | 36.2 | < 10 | < 10 | 15.4 | 22.3 | < 10 | 67.5 | 12.7 | 20.6 | 11.8 | < 10 | 25.7 | 13.4 | < 10 | 33.2 | 10.3 | 37.9 | < 10 | inhibition of growth at 10 µM (NCI-H522): 21.3%
